Bioassay records: PubChem BioAssay, Sanford-Burnham Center for Chemical Genomics
Diaph act CS = counter-screen for diaphorase-based assays: diaphorase activators and chemical reducers; 0.005% of 190,000 active; Diaphorase/resazurin coupled assay, resorufin fluorescence, 16 min; active compounds read high; 1 = vehicle wells, 0 = NADH-free wells; activation factor at 20 µM;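 active = diaphorase activity raised at least twofold by the compound at 20 µM; inactive = activation factor below 2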
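Assay system: Purified diaphorase enzyme from Clostridium kluyveri | Amount: Enzyme 0.07 U/mL final | Dosing: Compound 20 µM once, DMSO 1% | Timing: 16 min reaction at room temperature | Detection: Fluorescence, excitation 544 nm and emission 590 nm | Evaluation: Higher resorufin formation from activation or reduction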
G6PDH CS = L. mesenteroides G6PDH inhibition counter-screen. inhibition, % at 5 µM. 0.12% of 200,000 active. Purified L. mesenteroides G6PDH, diaphorase/resazurin coupled fluorescence, 45 min; in the data active = inhibition above about 50%
PMI activator = activators of human phosphomannose isomerase | P34949 | purified human PMI, coupled resazurin fluorescence, 20 min; active compounds read high; 1 = vehicle control, 0 substrate-free wells | activation factor at 20 µM | 0.005% of 190,000 active | AID 1214;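 active = activation factor of 2 or more at 20 µM, relative to plate controls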
Target sequence (P34949 whole entry, looked up): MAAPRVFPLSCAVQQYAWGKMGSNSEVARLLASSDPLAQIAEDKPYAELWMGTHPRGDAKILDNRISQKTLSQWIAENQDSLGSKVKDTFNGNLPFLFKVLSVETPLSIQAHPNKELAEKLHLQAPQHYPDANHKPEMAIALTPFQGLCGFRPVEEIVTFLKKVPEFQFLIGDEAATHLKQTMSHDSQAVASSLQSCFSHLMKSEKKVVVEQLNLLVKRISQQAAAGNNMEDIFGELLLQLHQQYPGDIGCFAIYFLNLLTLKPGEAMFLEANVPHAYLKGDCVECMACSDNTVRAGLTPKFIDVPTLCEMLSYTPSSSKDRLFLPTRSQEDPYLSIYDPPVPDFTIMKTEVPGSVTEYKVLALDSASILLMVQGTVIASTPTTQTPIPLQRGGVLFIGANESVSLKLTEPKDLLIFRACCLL
PMI act satM6P = activators of human phosphomannose isomerase at near-saturating mannose 6-phosphate; 0.34% of 190,000 active; P34949; activation factor at 20 µM; coupled PMI enzyme assay, resazurin fluorescence, 20 min; active compounds read high; 1 = untreated enzyme, 0 = substrate-free blank;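 active = activation factor of 2 or more at 20 µM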
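Technique: Diaphorase-driven resazurin-to-resorufin fluorescence, excitation 544, emission 590 nm | Assay system: Human PMI in coupled enzyme assay | Times: Enzyme reaction with compound 20 min at room temperature | Medium: HEPES-buffered pH 7.4 with magnesium and detergent | Reagent: Mannose-6-phosphate 1.0 mM (near-saturating) plus 0.22 mM NADP+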
Diaphorase inh = diaphorase inhibition or chemical oxidation counter-screen | 0.69% of 190,000 active | inhibition, % at 20 µM | AID 1217 | diaphorase resazurin-to-resorufin fluorescence, NADH, 16 min; bacterial (C. kluyveri) enzyme, not human;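 active = primary screen inhibition at 20 µM above a set limit, cut at about 50% in these data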
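material = Clostridium kluyveri diaphorase enzyme | amount = 0.14 U/mL diaphorase, enzyme working solution | schedule = incubation 16 min, room temperature | detection = fluorescence of resorufin formed from resazurin, Ex 544/Em 590 nm | benchmarks = positive control minus NADH, DMSO neutral control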
A number is an active result; . = inactive; / = not tested or not shown. The list is not random: actives were taken first. Their share in the collection is about 1.1%.

SMILES	Diaph act CS	G6PDH CS	PMI activator	PMI act satM6P	Diaphorase inh
O=C(CSc1ncccc1C(=O)O)c1ccc2ccccc2c1	.	.	.	.	.
O=C(CCN1CCCCC1)NNC(=S)NC(=O)c1ccc(Br)cc1	.	.	.	.	.
COc1ccc(/C=C(/NC(=O)c2cccc([N+](=O)[O-])c2)C(=O)O)cc1	.	.	.	2	.
CC(C)N1C(=O)/C(=C\c2nc3ccccc3c(=O)[nH]2)c2ccccc21	.	.	.	.	56
O=C(COc1cccc(Cl)c1)N/N=C\c1cc2ccccc2nc1Cl	.	.	.	.	.
CC/C(=N\NC(=O)CCC(=O)NCc1ccccc1)c1ccc(O)cc1	.	.	.	.	.
CCc1ccc(N2C(=O)Cc3c2nc(N)c(C#N)c3N)cc1	.	.	.	.	.
Cc1nc2sc3c(NCc4ccco4)ncnc3c2c2c1COC(C)(C)C2	.	.	.	.	66.2
O=C(C1CCCN(CCCc2ccccc2)C1)N1CCCCC1 (stereo unspecified)	.	.	.	.	.
O=C(O)c1cc2nc(-c3ccccc3)cc(-c3ccccc3)n2n1	.	.	.	.	59
O=C(c1nc2ccccn2c1CNCCOc1cccnc1)N1CCOCC1	.	.	.	.	.
O=C(O)/C(=C\c1ccc(Cl)c([N+](=O)[O-])c1)c1ccc(S(=O)(=O)N2CCCCC2)s1	.	.	.	.	60.6
COc1ccc(NC(=O)COc2cccnc2[N+](=O)[O-])cc1OC	.	.	.	.	.
O=C(NC1CCCC1)c1ccc2nc(-c3ccco3)c(-c3ccco3)nc2c1	.	.	.	.	80
O=c1cc(-c2ccc(O)c(O)c2)oc2c(C3O[C@H](CO)[C@@H](O)[C@H](O)[C@H]3O)c(O)cc(O)c12 (stereo partly specified)	.	.	.	.	.
CCN(CC)c1nc2c3c(nc4c(c3c1C#N)CC(=O)N4c1ccc(Cl)cc1)NC(C)=N2	.	.	.	.	58.4
CCc1ccccc1N/N=C(/C)c1c(O)cc(C)oc1=O	.	.	.	2.7	.
CCOC(=O)C1CCN(C(=O)Nc2ccc3nc(-c4ccco4)c(-c4ccco4)nc3c2)CC1	.	.	.	.	52
Cc1ccc(-n2c(C)cc(/C=N/NC(=O)CC3(C)OCCO3)c2C)c(C)c1	.	.	.	.	.
CCCC[n+]1ccn(-c2nc3ccccc3nc2[N-]S(=O)(=O)c2ccccc2)c1	.	.	.	.	.
COc1ccc2[nH]cc(S(=O)(=O)c3ccc(C)cc3)c2c1	.	.	.	.	.
CC(=O)Nc1ccc(S(C)(=O)=O)c(C)c1	.	.	.	.	.
CC(=O)n1cc([C@@H]2C=C(C(=O)Nc3ccccc3)O[C@H](OCc3ccc(CO)cc3)C2)c2ccccc21	.	.	.	.	51.1
O=[N+]([O-])c1cc2oc3c(c2c(C=NCc2ccncc2)c1O)CCCC3	.	.	.	.	56
O=C(NC1CC2CCCC(C1)N2C(=S)NCCc1ccccc1)C1CC1 (stereo unspecified)	.	.	.	.	.
SMILES	Diaph act CS	G6PDH CS	PMI activator	PMI act satM6P	Diaphorase inh
CN(Cc1nc(Cc2ccccc2F)no1)Cc1cccc2ncccc12	.	50.7	.	.	.
CN(C)c1ccc(NC2=C(Cl)C(=O)c3ccccc3C2=O)cc1	.	51	.	.	.
COc1ccc(/C=N/Nc2cc(N(C)C)nc(N(C)C)n2)cc1	.	.	.	.	.
Cc1sc(C(=O)Nc2ccc3ccccc3c2)cc1CC(=O)O	.	.	.	.	.
CCC(=O)OCCNc1cc(SCCC(=O)OC)c2nonc2c1[N+](=O)[O-]	.	.	.	.	71
O=C(CC1C(=O)NCCN1CC1CCCCC1)NCc1cccc(F)c1F (stereo unspecified)	/	.	/	/	/
O=C(COc1ccccc1)Nc1nc(-c2cccs2)cs1	.	.	.	.	.
COc1ccc(C(=O)N/C(=C\c2cccc([N+](=O)[O-])c2)C(=O)Nc2cccc(C(=O)O)c2)cc1	.	.	.	.	.
CN(Cc1nc(Cc2ccccc2F)no1)CC1(N2CCOCC2)CCCCC1	.	.	.	.	.
Cc1ccc(C)c(N2CCN(C(c3ccncc3)c3nnnn3Cc3ccccc3)CC2)c1 (stereo unspecified)	.	.	.	2.2	.
Cc1sc(NC(=O)c2sc3nc4c(C)cccc4cc3c2N)c(C#N)c1C	.	.	.	.	59
